The nature of assay [1]: inhibitors of TNFa-induced NFkB p65 translocation, primary screen, imaging, HUVEC, MLSMR starter and 10KST1 sets (AID 438;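 active = inhibition above 20% together with a positive visual image hit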;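 note: compound added about 3h40 before a 20 min TNFalpha stimulation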;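 for inhibition: signal is the nuclear over cytoplasmic p65 intensity ratio per well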). The note with it: HUVEC TNFa-induced p65 nuclear translocation; cell count: measured here: nuclei count (cytotoxicity indicator), at 2.08 µM; inhibition: at 2 µM, stronger effect = higher value, 0% TNFa-plus-vehicle, 100% no-TNFa wells.
The nature of assay [2]: reduction of polyQ htt aggregates in cells – imaging, exon1htt(103Q)mCFP cells, high-content imaging, primary screen (AID 483;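 active = visual image review flags a hit and inhibition of aggregation exceeds 20%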;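 note: compound exposure lasted 3 days before fixation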;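 for nuclei count: percent of the per-plate median nuclei count of sample wells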). The note with it: exon1htt(103Q)mCFP cell line, aggregate imaging, at 2 µM; inhibition of aggregation: stronger effect = higher value; nuclei count: measured here: cell count, toxicity.
A short description of assay [3]: endothelial E-selectin expression blockers – imaging, HUVEC, immunofluorescence, MLSMR starter and 10KST1 sets, primary screen (AID 487;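 active = visually confirmed hit in the image check and inhibition above 20%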;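 for inhibition: signal is fraction of cell area covered by stained E-selectin grains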;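 for nuclei count: 100% = median nuclei count of all wells on the same plate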). The note with it: HUVEC TNFalpha-induced E-selectin immunofluorescence imaging, at 2 µM; inhibition: stronger effect = higher value; nuclei count: measured here: cell number, toxicity.
Assay [4] has as its target Voltage-gated potassium channel subunit beta-2 (Rattus norvegicus) (UniProt P62483). In words: inhibitors of rat Kvbeta2 reductase activity – biochemical, NADPH fluorescence, primary screen (AID 622;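 active = fluorescence slope higher than the sample average by over 3 SD, cut at about -0.22 in these data, passing the limit was not always enough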;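 note: slope of raw intensity against log time taken from 70 to 1610 s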). To be noted: recombinant KvBeta, 4-cyanobenzaldehyde reduction, at 10 µM, stronger effect = higher value.
Assay [5] shares this target. In words: enhancers of rat Kvbeta2 NADPH turnover – biochemical, NADPH fluorescence, primary screen (AID 623;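 active = NADPH fluorescence slope more negative than the mean of all samples by about 3 SD, 99.7% confidence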;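 note: fluorescence intensity change per second fitted from 20 to 320 s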). To be noted: Recombinant KvBeta, NADPH fluorescence decrease slope, 10 min; at 10 µM; stronger effect = lower value.
In assay [6] the target is Muscarinic acetylcholine receptor M4 (Homo sapiens) (UniProt P08173). The assay can be described thus: M4-linked GIRK flux change, two-sided – cell-based, HEK293 M4/GIRK, thallium flux, BTC-AM, M4 allosteric agonist project, primary screen (AID 625;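 active = fluorescence slope after compound addition differing from the mean of all tested samples at 99.7% confidence, mostly higher but some lower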;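 note: thallium influx through GIRK channels coupled to M4 in HEK293 cells with BTC-AM dye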). The note with it: at 10 µM, actives lie on both sides. Put shortly: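 assay system = HEK293 cells with M4 receptor and GIRK channels | medium = pH 7.3 thallium assay buffer | doses = 10 µM final, single point | timing = cells overnight at 37 °C, BTC-AM loading 1 h, reads 2 min total | signal = BTC-AM fluorescence, 1 Hz kinetic reads | read-out = post-addition slope, 15–24 s, of baseline-normalized fluorescence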

Assay [7] in a line: blockers of RIG-like receptor reporter activation – cell-based, Sendai virus stimulus, luciferase, 10K MLSCN set, TLR/RLR signaling modifier project, primary screen (AID 602276;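 active = inhibition at or above 50% at 10 µM; inactive = inhibition below 50%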;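 note: firefly luciferase from ISG56 promoter only with Renilla not read in this screen; 0% = Sendai virus plus DMSO and 100% = medium plus DMSO without virus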). To be noted: HEK293 RL24 IRF3 luciferase reporter, at 10 µM, stronger effect = higher value. In general terms: In a reporter assay the amount or activity of a reporter protein is the signal.
Assay [8] is described as follows: TLR3 IRF3 reporter activation blockers – cell-based, poly I:C stimulus, luciferase, 10K MLSCN set, primary screen (AID 602277). The note with it: HEK293-TLR3 RL24 IRF3 luciferase reporter, at 10 µM, stronger effect = higher value.

SMILES strings stand for the structures. The source made the active and inactive calls.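 Rule for the calls, unless noted: active = inhibition of the reporter signal at or above 50%; inactive = inhibition below 50%.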

Results on 14 compounds are retold here after PubChem BioAssay.

Muscarinic acetylcholine receptor M4 (Homo sapiens), sequence (P08173 whole entry, looked up): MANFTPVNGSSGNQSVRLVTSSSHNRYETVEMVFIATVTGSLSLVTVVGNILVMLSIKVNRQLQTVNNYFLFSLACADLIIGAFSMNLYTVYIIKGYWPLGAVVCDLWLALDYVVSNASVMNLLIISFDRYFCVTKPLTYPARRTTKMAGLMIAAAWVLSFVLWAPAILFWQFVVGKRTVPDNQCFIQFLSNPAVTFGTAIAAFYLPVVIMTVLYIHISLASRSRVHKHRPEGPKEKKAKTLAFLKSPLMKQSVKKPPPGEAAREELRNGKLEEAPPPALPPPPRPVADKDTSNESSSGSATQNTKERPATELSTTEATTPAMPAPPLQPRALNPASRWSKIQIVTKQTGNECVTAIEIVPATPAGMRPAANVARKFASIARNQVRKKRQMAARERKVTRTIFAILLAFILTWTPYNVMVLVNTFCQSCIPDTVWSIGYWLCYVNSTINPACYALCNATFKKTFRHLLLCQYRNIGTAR
Voltage-gated potassium channel subunit beta-2 (Rattus norvegicus), sequence (P62483 whole entry, looked up): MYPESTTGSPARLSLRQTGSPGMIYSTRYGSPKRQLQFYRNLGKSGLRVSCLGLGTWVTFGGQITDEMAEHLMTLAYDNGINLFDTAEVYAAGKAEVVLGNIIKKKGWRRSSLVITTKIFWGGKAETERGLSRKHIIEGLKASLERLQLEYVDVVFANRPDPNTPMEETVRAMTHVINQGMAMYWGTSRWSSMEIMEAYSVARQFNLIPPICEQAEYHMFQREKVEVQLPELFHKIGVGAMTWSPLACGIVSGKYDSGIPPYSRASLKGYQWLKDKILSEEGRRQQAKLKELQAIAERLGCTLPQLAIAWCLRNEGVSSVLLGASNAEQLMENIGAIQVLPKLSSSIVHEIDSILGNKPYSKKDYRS

One may read the inhibition as the relative decrease from the control value, in per cent. For `COC(=O)c1cccc(S(=O)(=O)N2CCN(c3nc4ccccc4s3)CC2)c1`, the cell count in assay [1] amounted to 299. The inhibition in assay [1] was -5% (inactive); in assay [3] it was -24.1% (inactive); in assay [7] it was 1.3% (inactive); in assay [8], 8.61% (inactive). Further, in assay [2], the inhibition of aggregation was 6.2% (inactive). The nuclei count in assay [2] turned out to be 96.3%; in assay [3], 80.7%. Besides, the figures for the fluorescence slope in assay [4] and in assay [6] were -0.539 (inactive) and 0.00622 (inactive), respectively. For the same compound, the NADPH fluorescence slope in assay [5] is 1.2e-05 (inactive).
With `COC(=O)c1ccc(-c2ccc(CNCC(O)c3ccccc3)o2)cc1` (centres undefined), the cell count in assay [1] worked out at 400. The inhibition was 3.2% (inactive) in assay [1], -27.1% (inactive) in assay [3], 13.2% (inactive) in assay [7] and 13.8% (inactive) in assay [8]. Further, the inhibition of aggregation in assay [2] was -6% (inactive). Also, the nuclei count in assay [2] was 111%; in assay [3], 115%. Also, the fluorescence slope in assay [4] is -0.313 (inactive); in assay [6], 0.00598 (inactive). In addition, in assay [5], the NADPH fluorescence slope is -1.1e-05 (inactive).
For the compound `N#Cc1cc2sc3nnc(-c4ccncc4)n3c2cc1C#N`, the cell count in assay [1] is 728. In addition, the inhibition in assay [1] is 10.9% (inactive); in assay [3], 22.9% (inactive); in assay [7], 5.55% (inactive); in assay [8], -16.8% (inactive). In addition, in assay [2], the inhibition of aggregation is -17.6% (inactive). The nuclei count in assay [2] came to 49.6%; in assay [3], 77.1%. For the same compound, the fluorescence slope is -0.529 (inactive) in assay [4] and 0.0043 (inactive) in assay [6]. The NADPH fluorescence slope in assay [5] is 1.4e-05 (inactive).
Regarding `CCOc1ccc2nc(NC(=O)C(NS(=O)(=O)c3cccs3)C(C)C)sc2c1` (centres undefined), in assay [1], the cell count worked out at 390. Moreover, the inhibition is 10% (inactive) in assay [1], -146% (inactive) in assay [3], 18.1% (inactive) in assay [7] and 20.4% (inactive) in assay [8]. In addition, the inhibition of aggregation in assay [2] was 6.2% (inactive). Besides, the results for the nuclei count in assay [2] and in assay [3] were 105% and 122%, respectively. In addition, the results for the fluorescence slope in assay [4] and in assay [6] were -0.423 (inactive) and 0.00543 (inactive), respectively. For the same compound, the NADPH fluorescence slope in assay [5] is 2.6e-05 (inactive).
Turning to `Cc1cc(C)cc(N2CCCn3c2nc2c3c(=O)n(CCN3CCOCC3)c(=O)n2C)c1`, in assay [1], the cell count amounted to 390. Moreover, the inhibition in assay [1] is 3.3% (inactive); in assay [3], 27.6% (inactive); in assay [7], 18.5% (inactive); in assay [8] it was 34.4% (inactive). Besides, the inhibition of aggregation in assay [2] was 0.7% (inactive). The figures for the nuclei count in assay [2] and in assay [3] were 108% and 103%, respectively. Further, the fluorescence slope in assay [4] is -0.388 (inactive); in assay [6] it was 0.00574 (inactive). In addition, the NADPH fluorescence slope in assay [5] was 6.6e-05 (inactive).
Consider `O=C(NCCCN1CCCC1=O)c1cncc(Br)c1`, for which the cell count in assay [1] was determined as 394. Further, the inhibition was -5.8% (inactive) in assay [1], 54.5% (active) in assay [3], 13.1% (inactive) in assay [7] and 24.3% (inactive) in assay [8]. In assay [2], the inhibition of aggregation is 14.1% (inactive). Besides, the nuclei count in assay [2] turned out to be 91.8%; in assay [3] it was 72.7%. Moreover, the results for the fluorescence slope in assay [4] and in assay [6] were -0.418 (inactive) and 0.00605 (inactive), respectively. Besides, the NADPH fluorescence slope in assay [5] is -9.4e-05 (inactive).
Turning to `CC1CCN(C(=S)c2ccccc2O)CC1`, the cell count in assay [1] came out at 713. In addition, the inhibition in assay [1] is -2.9% (inactive); in assay [3], -144% (inactive); in assay [7], 24.9% (inactive); in assay [8] it was 34.5% (inactive). In addition, the inhibition of aggregation in assay [2] was 7.3% (inactive). In addition, the nuclei count was determined as 98.7% in assay [2] and 121% in assay [3]. Besides, the values for the fluorescence slope in assay [4] and in assay [6] were -0.536 (inactive) and 0.0045 (inactive), respectively. Further, the NADPH fluorescence slope in assay [5] was -5.2e-05 (inactive).
As for `COCCn1c(SCC(=O)Nc2nnc(C)s2)nnc1-c1ccncc1`, the cell count in assay [1] amounted to 564. The inhibition was -7.5% (inactive) in assay [1], -32.1% (inactive) in assay [3], 18.4% (inactive) in assay [7] and -2.25% (inactive) in assay [8]. Besides, the inhibition of aggregation in assay [2] is 7.7% (inactive). In addition, the nuclei count worked out at 99.2% in assay [2] and 115% in assay [3]. Moreover, the fluorescence slope in assay [4] was -0.172 (inactive); in assay [6] it was 0.00934 (inactive). Moreover, the NADPH fluorescence slope in assay [5] was -1.8e-05 (inactive).
On to `Cc1ccc(Nc2nnns2)cc1C`, for which the cell count in assay [1] is 758. For the same compound, the inhibition in assay [1] is 5% (inactive); in assay [3], -52.7% (inactive); in assay [7], 6.92% (inactive); in assay [8], 7.21% (inactive). Besides, the inhibition of aggregation in assay [2] is -5% (inactive). The nuclei count came out at 105% in assay [2] and 116% in assay [3]. Besides, the values for the fluorescence slope in assay [4] and in assay [6] were -0.58 (inactive) and 0.00717 (inactive), respectively. Also, in assay [5], the NADPH fluorescence slope was 1.4e-05 (inactive).
`CCCc1cc(C(N)=O)c(NC(=O)c2ccco2)s1`: the cell count in assay [1] came out at 356. Besides, the inhibition is -5.6% (inactive) in assay [1], -45% (inactive) in assay [3], -0.517% (inactive) in assay [7] and -22.9% (inactive) in assay [8]. Besides, the inhibition of aggregation in assay [2] was 2.7% (inactive). Also, the nuclei count in assay [2] came to 97.2%; in assay [3], 111%. Also, the fluorescence slope in assay [4] was -0.54 (inactive); in assay [6], 0.00337 (inactive). In assay [5], the NADPH fluorescence slope is -5.6e-05 (inactive).
As to `CC(C)[C@H](NC(=O)OC(C)(C)C)c1nnc(S(=O)(=O)Cc2c(F)cccc2Cl)o1`, the cell count in assay [1] stood at 570. Moreover, the inhibition is 10.7% (inactive) in assay [1], 36.5% (inactive) in assay [3], 32.2% (inactive) in assay [7] and 21.7% (inactive) in assay [8]. In assay [2], the inhibition of aggregation is -0.1% (inactive). Further, the nuclei count in assay [2] came out at 89.7%; in assay [3], 101%. In addition, the fluorescence slope in assay [4] was -0.521 (inactive); in assay [6] it was 0.00242 (inactive). For the same compound, in assay [5], the NADPH fluorescence slope was -0.000188 (inactive).
In the case of `COc1ccccc1-n1nnnc1SCc1ccccc1`, the cell count in assay [1] was 211. Besides, the inhibition was -1.5% (inactive) in assay [1], -25.5% (inactive) in assay [3], 13% (inactive) in assay [7] and 16.5% (inactive) in assay [8]. In assay [2], the inhibition of aggregation is 6.5% (inactive). Besides, the figures for the nuclei count in assay [2] and in assay [3] were 108% and 92.6%, respectively. The results for the fluorescence slope in assay [4] and in assay [6] were -0.51 (inactive) and 0.00333 (inactive), respectively. In addition, the NADPH fluorescence slope in assay [5] is -2.7e-05 (inactive).
`CC(C)Cn1c(=O)c(C(=O)NCc2ccccn2)c(O)c2ccccc21`: the cell count in assay [1] came out at 771. Besides, the inhibition in assay [1] is -20.7% (inactive); in assay [3], -24% (inactive); in assay [7], 10.4% (inactive); in assay [8], -3.14% (inactive). For the same compound, in assay [2], the inhibition of aggregation is -28.1% (inactive). The figures for the nuclei count in assay [2] and in assay [3] were 104% and 108%, respectively. Further, the fluorescence slope in assay [4] is -0.37 (inactive); in assay [6], 0.00508 (inactive). Besides, the NADPH fluorescence slope in assay [5] was -4.4e-05 (inactive).
For the compound `O=C(CCCCn1c(=O)[nH]c2ccsc2c1=O)NCc1cccnc1`, the cell count in assay [1] came out at 684. Besides, the inhibition in assay [1] was -1% (inactive); in assay [3], 3.5% (inactive); in assay [7], 17% (inactive); in assay [8], 15.3% (inactive). For the same compound, the inhibition of aggregation in assay [2] is 5% (inactive). In addition, the nuclei count in assay [2] is 99.7%; in assay [3], 119%. Also, the fluorescence slope in assay [4] was -0.46 (inactive); in assay [6], 0.00456 (inactive). Also, the NADPH fluorescence slope in assay [5] is -5.1e-05 (inactive).
